28 molecules from ChEMBL document CHEMBL1127424, “7-azetidinylquinolones as antibacterial agents. 2. Synthesis and biological activity of 7-(2,3-disubstituted-1-azetidinyl)-4-oxoquinoline- and -1,8-naphthyridine-3-carboxylic acids. Properties and structure-activity relationships of quinolones with an azetidine moiety” (J Med Chem, 1994) can be followed below.

Values after ≈ are worked out from the molar mass of the structure shown.

A short description of data set [1]: HPLC capacity factor (k'). The data set is classed as ADME. The gist of the method: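 Ion-pair reversed-phase HPLC on ODS-2 (10 μm) at 45 °C. Mobile phase: 10 mM sodium heptanesulfonate plus 50 mM KH2PO4 (pH 3.5)–methanol 45:55, 1 mL/min. Samples at 100 μg/mL in DMF, injected in duplicate, UV 280 nm. k' = (tR − t0)/t0.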
Another data set has as its system Bacillus subtilis. The data set is described as follows: In vitro minimum inhibitory concentration for Bacillus subtilis ATCC 6633. The data set is classed as functional. The gist of the method:
(§1)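 Serial 2-fold agar dilution in Mueller Hinton medium, run alongside a reference quinolone. Inoculum adjusted to 10⁸ cfu/mL; compound range 0.007–16 μg/mL.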

The subject of the next data set is Proteus vulgaris. The data set is described as follows: In vitro minimum inhibitory concentration for Proteus vulgaris ATCC 8427. The data set is classed as functional. The gist of the method:
as §1

Another data set has as its system Enterobacter cloacae. The data set is described as follows: In vitro minimum inhibitory concentration for Enterobacter cloacae ATCC 23355. The data set is classed as functional.
The subject of another data set is Pseudomonas aeruginosa. Briefly: In vitro minimum inhibitory concentration for Pseudomonas aeruginosa ATCC 10145. The class given is functional. The gist of the method:
as §1

The subject of another data set is Escherichia coli. Briefly: In vitro minimum inhibitory concentration for Escherichia coli ATCC 10799. The class given is functional. The procedure, abridged: as §1
Data set [2] relates to Staphylococcus epidermidis. The data set is described as follows: In vitro minimum inhibitory concentration for Staphylococcus epidermidis ATCC 155-1. The data set is classed as functional. The procedure, abridged: as §1
The subject of the next data set is Klebsiella pneumoniae. The data set is described as follows: In vitro minimum inhibitory concentration to inhibit Klebsiella pneumoniae ATCC 10031. The data set is classed as functional. The procedure, abridged: as §1
Another data set concerns Staphylococcus aureus. The data set is described as follows: In vitro minimum inhibitory concentration for Staphylococcus aureus ATCC 25178. The class given is functional. The gist of the method: as §1
The next data set deals with Bacillus cereus. The data set is described as follows: In vitro minimum inhibitory concentration for Bacillus cereus ATCC 11778. The class given is functional. The procedure, abridged:
as §1

The next data set concerns Morganella morganii. The data set is described as follows: In vitro minimum inhibitory concentration for Morganella morganii ATCC 8019. The data set is classed as functional. The procedure, abridged: as §1
The test system of the next data set is Enterococcus faecalis. Briefly: In vitro minimum inhibitory concentration for Streptococcus faecalis ATCC 10541. The class given is functional. The gist of the method:
as §1

Take `O=C(O)c1cn(C2CC2)c2cc(N3CC(O)C3)c(F)cc2c1=O`: the “Log k'” value in data set [1] is 0.1906.
Take `CC1(N)CN(c2cc3c(cc2F)c(=O)c(C(=O)O)cn3-c2ccc(F)cc2)C1`: in data set [1], the “Log k'” value is given as -0.0223.
Still for that read-out and setting: to `CCNCC1(C)CN(c2cc3c(cc2F)c(=O)c(C(=O)O)cn3C2CC2)C1` belongs -0.0356.
Still for that read-out and setting: then `CCn1cc(C(=O)O)c(=O)c2c(N)c(F)c(N3CC(C)(N)C3)c(F)c21`, with 0.0367.
With `CC[C@H]1[C@@H](O)CN1c1c(F)cc2c(=O)c(C(=O)O)cn(C3CC3)c2c1F`, the MIC (as a rule, the lowest concentration that inhibits growth of the organism) was 0.12 µg/mL (≈ 0.329 µM) against Bacillus subtilis; 0.5 µg/mL (≈ 1.37 µM) with Proteus vulgaris; 0.5 µg/mL (≈ 1.37 µM) in the data set with Enterobacter cloacae; 8 µg/mL (≈ 22 µM) in the data set on Pseudomonas aeruginosa; 1 µg/mL (≈ 2.74 µM) in the data set with Escherichia coli; 0.5 µg/mL (≈ 1.37 µM) in [2]. The MIC against Klebsiella pneumoniae turned out to be 0.5 µg/mL (≈ 1.37 µM); in the data set on Staphylococcus aureus, 1 µg/mL (≈ 2.74 µM); in the data set on Bacillus cereus, 0.5 µg/mL (≈ 1.37 µM); in the data set with Morganella morganii it was 1 µg/mL (≈ 2.74 µM); in the data set on Enterococcus faecalis, 8 µg/mL (≈ 22 µM). Besides, the “Log k'” value in data set [1] worked out at 0.679.
As for `CC1(N)CN(c2c(F)cc3c(=O)c(C(=O)O)cn(-c4ccc(F)cc4F)c3c2F)C1`, in [1], the “Log k'” value was found to be 0.238.
Still for that read-out and setting: then `CC1(N)CN(c2c(F)cc3c(=O)c(C(=O)O)cn(CCF)c3c2Cl)C1`, with -0.0332; and `CC1(N)CN(c2nc3c(cc2F)c(=O)c(C(=O)O)cn3CCF)C1`, with -0.1706; and `CC1(N)CN(c2c(F)cc3c(=O)c(C(=O)O)cn(-c4ccc(F)cc4)c3c2Cl)C1`, with 0.2546.
Same read-out and setting: then `O=C(O)c1cn(C2CC2)c2cc(N3CCC3)c(F)cc2c1=O`, with 0.7188.
Regarding `CNC1CN(c2c(F)cc3c(=O)c(C(=O)O)cn(-c4ccc(F)cc4F)c3c2Cl)C1`, the “Log k'” value in data set [1] was 0.25.
Regarding `CC1(N)CN(c2cc3c(cc2F)c(=O)c(C(=O)O)cn3CCF)C1`, the “Log k'” value in data set [1] amounted to 0.0374.
Consider `CC1(N)CN(c2nc3c(cc2F)c(=O)c(C(=O)O)cn3-c2ccc(F)cc2)C1`, for which the “Log k'” value in data set [1] is recorded as -0.0388.
With `CC1(O)CN(c2cc3c(cc2F)c(=O)c(C(=O)O)cn3C2CC2)C1`, the “Log k'” value in [1] is reported as 0.2148.
For the molecule `O=C(O)c1cn(C2CC2)c2c(F)c(N3CC(O)C3)c(F)cc2c1=O`, in data set [1], the “Log k'” value worked out at 0.3264.
Same read-out and setting: then `CCNCC1(C)CN(c2c(F)cc3c(=O)c(C(=O)O)cn(C4CC4)c3c2F)C1`, with -0.0118; and `CCC1(O)CN(c2c(F)cc3c(=O)c(C(=O)O)cn(C4CC4)c3c2F)C1`, with 0.7591; and `CNC1CN(c2nc3c(cc2F)c(=O)c(C(=O)O)cn3C2CC2)C1`, with -0.0773.
The same measure, in the same setting: to `CCNCC1CN(c2c(F)cc3c(=O)c(C(=O)O)cn(C4CC4)c3c2F)C1` belongs 0.2742.
Same read-out and setting: then `CC1(N)CN(c2c(F)cc3c(=O)c(C(=O)O)cn(-c4ccc(F)cc4)c3c2F)C1`, with 0.1106; and `CC1(N)CN(c2c(F)cc3c(=O)c(C(=O)O)cn(-c4ccc(F)cc4F)c3c2Cl)C1`, with 0.3448; and `CNC1(C)CN(c2nc3c(cc2F)c(=O)c(C(=O)O)cn3C2CC2)C1`, with 0.0408.
In the case of `CCNCC1CN(c2cc3c(cc2F)c(=O)c(C(=O)O)cn3C2CC2)C1`, the “Log k'” value in [1] is listed as -0.106.
The same measure, in the same setting: then `NCC1CN(c2cc3c(cc2F)c(=O)c(C(=O)O)cn3C2CC2)C1`, with -0.1549; and `Nc1c(F)c(N2CC(O)C2)c(F)c2c1c(=O)c(C(=O)O)cn2C1CC1`, with 0.3487.
For the molecule `C[C@H]1N(c2c(F)cc3c(=O)c(C(=O)O)cn(C4CC4)c3c2F)C[C@]1(C)O`, the MIC against Bacillus subtilis was 0.015 µg/mL (≈ 0.0412 µM); against Proteus vulgaris, 0.25 µg/mL (≈ 0.686 µM); in the data set on Enterobacter cloacae it was 0.5 µg/mL (≈ 1.37 µM); against Pseudomonas aeruginosa it was 2 µg/mL (≈ 5.49 µM); against Escherichia coli, 1 µg/mL (≈ 2.74 µM); in data set [2], 0.12 µg/mL (≈ 0.329 µM). Further, the MIC with Klebsiella pneumoniae was found to be 0.015 µg/mL (≈ 0.0412 µM); in the data set with Staphylococcus aureus, 0.12 µg/mL (≈ 0.329 µM); with Bacillus cereus, 0.12 µg/mL (≈ 0.329 µM); in the data set on Morganella morganii, 0.5 µg/mL (≈ 1.37 µM); with Enterococcus faecalis, 0.5 µg/mL (≈ 1.37 µM). Further, the “Log k'” value in [1] was determined as 0.6899.
Regarding `CC1(CN)CN(c2cc3c(cc2F)c(=O)c(C(=O)O)cn3C2CC2)C1`, the “Log k'” value in data set [1] was -0.0782.
For the molecule `CC1(C)[C@@H](N)CN1c1c(F)cc2c(=O)c(C(=O)O)cn(C3CC3)c2c1F`, the MIC in the data set with Bacillus subtilis was found to be 0.015 µg/mL (≈ 0.0413 µM); against Proteus vulgaris, 0.25 µg/mL (≈ 0.688 µM); against Enterobacter cloacae, 0.06 µg/mL (≈ 0.165 µM); in the data set with Pseudomonas aeruginosa it was 2 µg/mL (≈ 5.5 µM); in the data set on Escherichia coli, 0.12 µg/mL (≈ 0.33 µM); in data set [2], 0.12 µg/mL (≈ 0.33 µM). Further, the MIC in the data set with Klebsiella pneumoniae was found to be 0.03 µg/mL (≈ 0.0826 µM); against Staphylococcus aureus it was 0.12 µg/mL (≈ 0.33 µM); with Bacillus cereus, 0.12 µg/mL (≈ 0.33 µM); with Morganella morganii it was 0.12 µg/mL (≈ 0.33 µM); against Enterococcus faecalis, 0.5 µg/mL (≈ 1.38 µM). For the same molecule, the “Log k'” value in [1] stood at 0.1903.
